# Several values for one entry are separate records, joined by “and”; a condition that tells them apart may be missing. Equal values may be shown once.
# System: HEK-293T
# Test: Multiplex assay against HEK293T
# Type: toxicity, cell-based
# Details: human
# Outline: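 Phenotypes for tubulin, mitochondrial mass and membrane permeability are expressed as per cents of healthy-nucleus cells. Cells were stained live at seeding with Hoechst33342, BioTracker Green Microtubule Cytoskeleton Dye, MitoTracker Red and Annexin V Alexa Fluor 680, then imaged after compound addition on a CQ1 microscope at 37°C and 5% CO2. Machine-learning gating in CellPathfinder separated Hoechst high-intensity objects from normal cells, divided normal cells by nuclear state (healthy, pyknosed, fragmented) and divided pyknosed cells into mitotic or apoptotic.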
# [1] = 12 h, 1 µM, compound concentration 1 uM
# [2] = 12 h, 10 µM, compound concentration 10 uM
# [3] = 24 h, 1 µM, compound concentration 1 uM
# [4] = 24 h, 10 µM, compound concentration 10 uM
# [5] = 48 h, 1 µM, compound concentration 1 uM
# [6] = 48 h, 10 µM, compound concentration 10 uM
smiles,measurement,setting,value
CCNC1(C(N)=O)CCN(c2ncnc3c2nc(-c2ccccc2Cl)n3-c2ccc(Cl)cc2)CC1 [OTENABANT],Population Apoptotic (%),[1],51% and 58%
same,Population Fragmented Nuclei (%),[1],8%
same,Population Healthy Nuclei (%),[1],80% and 76%
same,Population Hoechst High Intensity Objects (%),[1],10% and 6%
same,Population Membrane Permeable-Phenotype (%),[1],0%
same,Population Mitochondria Different-Phenotype (%),[1],48% and 66%
same,Population Mitotic Cells (%),[1],48% and 41%
same,Population Normal (%),[1],89% and 93%
same,Population Pyknosed Nuclei (%),[1],10% and 15%
same,Population Tubulin-Different-Phenotype (%),[1],52% and 44%
same,Total Cell Count,[1],401 and 333
same,Population Apoptotic (%),[2],46% and 63%
same,Population Fragmented Nuclei (%),[2],3% and 4%
same,Population Healthy Nuclei (%),[2],74% and 67%
same,Population Hoechst High Intensity Objects (%),[2],16% and 9%
same,Population Membrane Permeable-Phenotype (%),[2],0%
same,Population Mitochondria Different-Phenotype (%),[2],82% and 96%
same,Population Mitotic Cells (%),[2],53% and 36%
same,Population Normal (%),[2],83% and 90%
same,Population Pyknosed Nuclei (%),[2],22% and 27%
same,Population Tubulin-Different-Phenotype (%),[2],50% and 43%
same,Total Cell Count,[2],381 and 251
same,Population Apoptotic (%),[3],49% and 40%
same,Population Fragmented Nuclei (%),[3],8% and 12%
same,Population Healthy Nuclei (%),[3],80% and 75%
same,Population Hoechst High Intensity Objects (%),[3],5%
same,Population Membrane Permeable-Phenotype (%),[3],0%
same,Population Mitochondria Different-Phenotype (%),[3],43% and 47%
same,Population Mitotic Cells (%),[3],50% and 59%
same,Population Normal (%),[3],94%
same,Population Pyknosed Nuclei (%),[3],11%
same,Population Tubulin-Different-Phenotype (%),[3],44% and 41%
same,Total Cell Count,[3],474 and 442
same,Population Apoptotic (%),[4],40% and 64%
same,Population Fragmented Nuclei (%),[4],8% and 6%
same,Population Healthy Nuclei (%),[4],71% and 77%
same,Population Hoechst High Intensity Objects (%),[4],17% and 13%
same,Population Membrane Permeable-Phenotype (%),[4],1% and 0%
same,Population Mitochondria Different-Phenotype (%),[4],79% and 95%
same,Population Mitotic Cells (%),[4],59% and 35%
same,Population Normal (%),[4],82% and 86%
same,Population Pyknosed Nuclei (%),[4],19% and 15%
same,Population Tubulin-Different-Phenotype (%),[4],56% and 53%
same,Total Cell Count,[4],452 and 283
same,Population Apoptotic (%),[5],34% and 32%
same,Population Fragmented Nuclei (%),[5],12% and 8%
same,Population Healthy Nuclei (%),[5],78% and 82%
same,Population Hoechst High Intensity Objects (%),[5],4%
same,Population Membrane Permeable-Phenotype (%),[5],1% and 0%
same,Population Mitochondria Different-Phenotype (%),[5],29% and 30%
same,Population Mitotic Cells (%),[5],65% and 68%
same,Population Normal (%),[5],95%
same,Population Pyknosed Nuclei (%),[5],9% and 8%
same,Population Tubulin-Different-Phenotype (%),[5],30%
same,Total Cell Count,[5],766 and 604
same,Population Apoptotic (%),[6],52% and 70%
same,Population Fragmented Nuclei (%),[6],13% and 10%
same,Population Healthy Nuclei (%),[6],71% and 77%
same,Population Hoechst High Intensity Objects (%),[6],16% and 14%
same,Population Membrane Permeable-Phenotype (%),[6],2% and 0%
same,Population Mitochondria Different-Phenotype (%),[6],78% and 89%
same,Population Mitotic Cells (%),[6],47% and 29%
same,Population Normal (%),[6],83% and 85%
same,Population Pyknosed Nuclei (%),[6],15% and 12%
same,Population Tubulin-Different-Phenotype (%),[6],66% and 57%
same,Total Cell Count,[6],560 and 325
CN1CCN2c3ccccc3Cc3ccccc3C2C1.Cl (configuration not stated) [MIANSERIN HYDROCHLORIDE],Population Apoptotic (%),[1],23% and 46%
same,Population Fragmented Nuclei (%),[1],5% and 7%
same,Population Healthy Nuclei (%),[1],79% and 77%
same,Population Hoechst High Intensity Objects (%),[1],5% and 10%
same,Population Membrane Permeable-Phenotype (%),[1],0%
same,Population Mitochondria Different-Phenotype (%),[1],36% and 63%
same,Population Mitotic Cells (%),[1],76% and 53%
same,Population Normal (%),[1],94% and 89%
same,Population Pyknosed Nuclei (%),[1],14%
same,Population Tubulin-Different-Phenotype (%),[1],21% and 17%
same,Total Cell Count,[1],338 and 376
same,Population Apoptotic (%),[2],34% and 42%
same,Population Fragmented Nuclei (%),[2],5%
same,Population Healthy Nuclei (%),[2],81% and 85%
same,Population Hoechst High Intensity Objects (%),[2],9% and 4%
same,Population Membrane Permeable-Phenotype (%),[2],1% and 0%
same,Population Mitochondria Different-Phenotype (%),[2],45% and 53%
same,Population Mitotic Cells (%),[2],65% and 57%
same,Population Normal (%),[2],90% and 95%
same,Population Pyknosed Nuclei (%),[2],13% and 8%
same,Population Tubulin-Different-Phenotype (%),[2],40% and 28%
same,Total Cell Count,[2],410 and 491
same,Population Apoptotic (%),[3],22% and 26%
same,Population Fragmented Nuclei (%),[3],9% and 10%
same,Population Healthy Nuclei (%),[3],80%
same,Population Hoechst High Intensity Objects (%),[3],1% and 8%
same,Population Membrane Permeable-Phenotype (%),[3],0%
same,Population Mitochondria Different-Phenotype (%),[3],21% and 37%
same,Population Mitotic Cells (%),[3],77% and 73%
same,Population Normal (%),[3],98% and 91%
same,Population Pyknosed Nuclei (%),[3],10% and 9%
same,Population Tubulin-Different-Phenotype (%),[3],14% and 16%
same,Total Cell Count,[3],479 and 486
same,Population Apoptotic (%),[4],24% and 32%
same,Population Fragmented Nuclei (%),[4],8% and 5%
same,Population Healthy Nuclei (%),[4],77% and 84%
same,Population Hoechst High Intensity Objects (%),[4],5% and 3%
same,Population Membrane Permeable-Phenotype (%),[4],0%
same,Population Mitochondria Different-Phenotype (%),[4],31% and 36%
same,Population Mitotic Cells (%),[4],75% and 67%
same,Population Normal (%),[4],94% and 96%
same,Population Pyknosed Nuclei (%),[4],14% and 10%
same,Population Tubulin-Different-Phenotype (%),[4],34% and 21%
same,Total Cell Count,[4],486 and 612
same,Population Apoptotic (%),[5],13% and 37%
same,Population Fragmented Nuclei (%),[5],15% and 16%
same,Population Healthy Nuclei (%),[5],77% and 78%
same,Population Hoechst High Intensity Objects (%),[5],1% and 3%
same,Population Membrane Permeable-Phenotype (%),[5],1% and 0%
same,Population Mitochondria Different-Phenotype (%),[5],15% and 18%
same,Population Mitotic Cells (%),[5],86% and 62%
same,Population Normal (%),[5],98% and 96%
same,Population Pyknosed Nuclei (%),[5],6% and 4%
same,Population Tubulin-Different-Phenotype (%),[5],9%
same,Total Cell Count,[5],812 and 761
same,Population Apoptotic (%),[6],24% and 35%
same,Population Fragmented Nuclei (%),[6],14%
same,Population Healthy Nuclei (%),[6],76% and 79%
same,Population Hoechst High Intensity Objects (%),[6],2% and 1%
same,Population Membrane Permeable-Phenotype (%),[6],0% and 1%
same,Population Mitochondria Different-Phenotype (%),[6],18% and 14%
same,Population Mitotic Cells (%),[6],75% and 64%
same,Population Normal (%),[6],97% and 98%
same,Population Pyknosed Nuclei (%),[6],8% and 6%
same,Population Tubulin-Different-Phenotype (%),[6],17% and 11%
same,Total Cell Count,[6],702 and 860

# From ChEMBL document CHEMBL5724801, “EUbOPEN Chemogenomics Library - Multiplex” (2024)
